# From PubChem BioAssay
# Rows were chosen to be rich in hits. Some 3.7% of all compounds tested hit in one or more screens of this group.
# KCNK3 inh: human KCNK3 channel inhibition, primary screen | O14649 | CHO-KCNK3 thallium flux, FluxOR fluorescence; stronger effect = lower value | B-score at 10 µM | actives 0.84% (n = 340,000) | AID 602410;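 active means B-score under library mean minus 4 SD, starting fluorescence ratio at most library mean plus 5 SD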;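 further: more negative B-score means stronger inhibition of thallium flux through KCNK3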
# hERG protect: hERG (human) protection from proarrhythmic block; Q12809; AID 1511; actives 0.51% (n = 310,000); activation (rescue from dofetilide block), less the hit threshold, % at 10 µM; CHO-hERG, FluxOR thallium flux, dofetilide IC70 present;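 active means activation above the mean of controls blocked by dofetilide plus 5 SD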;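 further: thallium influx through hERG after potassium depolarization seen as dye fluorescence rise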
# Target sequence (Q12809 whole entry, looked up): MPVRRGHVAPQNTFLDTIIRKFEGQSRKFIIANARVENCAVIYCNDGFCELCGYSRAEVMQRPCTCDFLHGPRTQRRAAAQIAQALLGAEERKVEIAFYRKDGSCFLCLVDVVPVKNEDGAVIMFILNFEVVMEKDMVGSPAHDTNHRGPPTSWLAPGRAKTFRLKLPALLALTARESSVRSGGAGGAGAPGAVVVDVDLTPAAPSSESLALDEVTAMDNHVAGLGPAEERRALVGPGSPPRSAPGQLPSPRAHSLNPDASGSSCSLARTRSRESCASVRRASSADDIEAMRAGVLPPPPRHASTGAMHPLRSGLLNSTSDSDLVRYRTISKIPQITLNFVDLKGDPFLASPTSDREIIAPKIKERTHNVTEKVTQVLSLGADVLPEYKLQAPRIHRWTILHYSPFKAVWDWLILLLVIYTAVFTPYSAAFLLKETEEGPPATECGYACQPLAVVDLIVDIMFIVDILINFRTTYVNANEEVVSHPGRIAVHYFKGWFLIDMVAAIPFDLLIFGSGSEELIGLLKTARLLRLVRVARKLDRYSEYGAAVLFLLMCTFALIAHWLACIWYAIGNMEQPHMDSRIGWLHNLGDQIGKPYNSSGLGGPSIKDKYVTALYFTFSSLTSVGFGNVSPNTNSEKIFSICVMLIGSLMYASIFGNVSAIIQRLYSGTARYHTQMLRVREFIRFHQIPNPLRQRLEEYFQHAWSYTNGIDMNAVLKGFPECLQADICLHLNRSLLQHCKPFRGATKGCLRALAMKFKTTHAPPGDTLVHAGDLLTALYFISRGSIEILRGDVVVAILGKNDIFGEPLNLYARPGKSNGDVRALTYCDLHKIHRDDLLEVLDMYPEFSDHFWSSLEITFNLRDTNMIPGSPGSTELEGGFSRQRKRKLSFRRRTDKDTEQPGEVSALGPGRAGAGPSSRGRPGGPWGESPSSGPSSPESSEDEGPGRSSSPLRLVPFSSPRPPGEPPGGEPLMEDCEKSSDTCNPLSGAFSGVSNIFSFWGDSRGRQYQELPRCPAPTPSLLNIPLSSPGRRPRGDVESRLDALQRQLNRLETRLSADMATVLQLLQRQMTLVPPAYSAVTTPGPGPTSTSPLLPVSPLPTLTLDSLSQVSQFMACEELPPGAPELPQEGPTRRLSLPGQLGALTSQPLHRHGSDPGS
# KCNQ1 pot: potentiates or activates the human KCNQ1 potassium channel; CHO-K1 KCNQ1, thallium flux FluxOR fluorescence; stronger effect = higher value; B-score at 10 µM; actives 0.35% (n = 310,000); AID 2648;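 active means fluorescence ratio B-score, a plate-corrected score, at least three library SD, with initial intensity B-score within 5 SD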
#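 assay system = CHO-K1 cells stably expressing KCNQ1 | medium = assay buffer, equal DMSO in all wells | timing = 37 °C overnight plating, 90-min dark dye load, 20-min compound pretreatment | measured by = kinetic FluxOR thallium fluorescence, 10-s 1-Hz baseline, 110-s post-stimulus read | measure = fluorescence change relative to baseline, converted to B score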
# KCNQ1 inh: inhibitors of human KCNQ1 potassium channel. B-score at 10 µM. actives 1.3% (n = 310,000). CHO-K1 KCNQ1, FluxOR thallium flux fluorescence; stronger effect = higher value. P51787;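 active means compounds whose thallium flux B-score, printed positive for inhibition, exceeds three library SD while starting fluorescence stays within three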;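 further: channel opened by potassium depolarization with thallium stimulus after 20 min compound exposure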
# Kir21 block: blocks the mouse Kir2.1 inward-rectifier potassium channel. P35561. HEK293-Kir2.1, FluxOR thallium flux fluorescence; stronger effect = lower value. B-score at 10 µM. actives 0.85% (n = 310,000);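 active means fluorescence ratio B-score at or below minus 3 SD of library scores, with starting-brightness B-score within 2 SD, cut at about -4.2 in these data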;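 further: channel flux triggered by added potassium and thallium sulfate stimulus; B-score of peak minus minimum fluorescence over baseline after thallium stimulus; more negative B-score means stronger Kir2.1 block with less thallium influx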
# KCNK9 inh: inhibitors of human KCNK9 two-pore domain potassium channel; Q9NPC2; HEK293 KCNK9, FluxOR thallium flux fluorescence; stronger effect = lower value; B-score at 10 µM; actives 1.2% (n = 310,000);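 active means ratio B-score over 3 SD below the library mean, with starting fluorescence within 5 SD of its mean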;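 further: negative B-score means less thallium flux so channel inhibition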
# Hits are given with their value; n = inactive; x = not tested or not shown.
SMILES,KCNK3 inh,hERG protect,KCNQ1 pot,KCNQ1 inh,Kir21 block,KCNK9 inh
CC(=O)N(C)CC#CCN1CCC(O)CC1,n,n,n,n,n,n
CCCCCn1c(=O)c(C(=O)Nc2cccc(C)n2)c(O)c2ccccc21,n,n,n,n,n,n
Cc1nc2ccccc2c(=O)n1-c1ccncc1,n,n,n,n,n,n
CCOP(=O)(Nc1ccc2c(c1)C(=NNC(N)=S)c1ccccc1-2)OCC,n,x,x,x,x,x
Cc1ccc(NC2=NCCCS2)cc1Cl,n,n,n,n,n,n
O=C1NC(=S)N(c2ccccc2F)C(=O)/C1=C\c1cccs1,n,22,n,n,n,n
CCCCOCCCn1c(N)c(C(=O)OC(C)COC)c2nc3ccccc3nc21 (stereo not drawn),-11,n,n,n,n,n
Cc1ccc(N=C(N(C)C)P(=O)(N(C)C)N(C)C)cc1,n,n,n,n,n,n
Cc1ccccc1N1C(=O)/C(=C/c2ccco2)C(=O)NC1=S,x,13,n,n,n,n
c1ccc(-c2cc(-c3ccccc3)[n+](-c3ccccc3)c(-c3ccccc3)c2)cc1,-10,n,n,13,-6.4,n
CNCCCc1ccccc1,n,6.5,n,n,n,n
CCCCCn1c(=O)c(C(=O)Nc2ccccn2)c(O)c2ccccc21,n,n,n,n,n,-7.4
CCCCc1ccc(NC2=NCCCS2)cc1,n,n,n,n,-4.9,n
COc1ccc(CNCCc2cccc(F)c2)c2ccccc12,x,n,n,n,-18,n
C=CCn1c(O)c(C(CC)=Nc2ccc(N(C)C)cc2)c(=O)[nH]c1=O,n,n,n,n,n,n
C=CCn1c(O)c(C=Nc2ccc(F)cc2)c(=O)[nH]c1=O,n,n,n,n,n,n
CC1CCCC(C)N1/N=C/c1c[nH]c2ccc(Br)cc12 (stereo not drawn),n,n,n,6,-4.3,n
CC(C)(O)C1C2OC(=O)C1C1(O)CC3OC34C(=O)OC2C14C (stereo not drawn),n,x,x,x,x,x
O=C1NC(=O)N(Cc2ccccc2Cl)C(=O)/C1=C/N1CCOCC1,n,8.0,n,n,n,n
CN1CCN(Cc2ccc3ccccc3c2)CC1,n,n,n,n,n,n
CC12CCC(=O)C=C1CCC1C2CCC2(C)C(O)CCC12 (stereo not drawn),n,x,x,x,x,x
CCCCCCOc1ccc(CN2CCN(C)CC2)cc1,n,n,n,n,-4.8,n
CCCCCn1c(=O)c(C(=O)Nc2cccc(C)c2)c(O)c2ccccc21,n,n,n,n,n,n
NS(=O)(=O)c1cccc(N2CCNCC2)c1,n,n,n,n,n,n
Cc1ccccc1CCNCc1ccc(Br)cc1,n,n,n,n,-9.6,n
SMILES,KCNK3 inh,hERG protect,KCNQ1 pot,KCNQ1 inh,Kir21 block,KCNK9 inh
C[n+]1c(-c2ccccc2)cc(-c2ccc(Cl)cc2)cc1-c1ccccc1,n,n,n,n,n,n
CCCCn1c(=O)c(C(=O)Nc2ccc(C)cn2)c(O)c2ccccc21,n,n,n,n,n,-7.7
CCOP(=S)(OCC)c1ccc(N(C)C)cc1,n,n,9,n,n,n
Cc1ccccc1N1C(=O)NC(=O)/C(=C/c2ccc(N3CCOCC3)o2)C1=O,n,n,n,6,n,n
O=c1[nH]c(=S)n(C2CC2)c(O)c1C=NCCN1CCOCC1,n,n,n,n,n,n
CC(C)C(=O)c1cn(Cc2ccc(C#N)cc2)c2ccccc12,n,n,n,n,n,-6.9
COc1ccc(CCNCc2ccc(Br)cc2)cc1OC,n,n,n,n,n,n
CC#CP(=O)(OCC)C(O)(c1ccccc1)C(F)(F)F (stereo not drawn),n,n,n,n,n,n
COc1ccccc1C(=O)Nc1ccc2c(c1)CC1(C(=O)N(C)C(=O)N(C)C1=O)C1CCCN21 (stereo not drawn),n,n,n,n,n,n
COc1ccc(-c2ccc3n2Cc2cnnn2-c2ccccc2-3)cc1,n,x,x,x,x,x
CCC(=O)O[C@H]1CC[C@H]2[C@@H]3CCC4=CC(=O)CC[C@]4(C)[C@H]3CC[C@]12C,-8.7,x,x,x,x,x
O=C1NC(=O)N(c2ccc3c(c2)OCO3)C(=O)/C1=C\c1ccc(N2CCCCC2)o1,n,n,n,9,n,n
C=CCn1c(C)c(C=C2C(=O)NC(=O)NC2=O)c2ccccc21,n,n,n,n,n,n
O=c1cccc2n1CC1CC2CN(CC(O)CN2CC3CC(C2)c2cccc(=O)n2C3)C1 (stereo not drawn),n,n,n,n,n,n
O=C(Cn1cc(C(=O)c2ccccc2F)c2ccccc21)NC1CC1,n,n,n,n,n,n
Cc1nc2ccccc2c(=O)n1-c1cc([N+](=O)[O-])cc([N+](=O)[O-])c1,n,4.7,n,n,n,n
COc1ccc(-c2nc3ccc(C(=O)N4CCC5(CC4)OCCO5)cc3nc2-c2ccc(OC)cc2)cc1,n,n,n,6,n,n
COc1cc(OC)c(OC)cc1CNCCc1cccc(F)c1,n,n,n,n,n,n
C=CCn1c(O)c(/C=C2/C=c3ccccc3=N2)c(=O)[nH]c1=S,n,35,n,n,n,n
CN[C@H]1C[C@H]2O[C@@](C)([C@H]1OC)n1c3ccccc3c3c4c(c5c6ccccc6n2c5c31)C(=O)NC4,x,n,18,n,n,n
CN1C(=O)/C(=C\c2ccc(Br)s2)C(=O)NC1=S,n,15,n,n,n,n
CN1C(=O)C(=Cc2ccc(N3CCCCCC3)o2)C(=O)N(C)C1=S,n,x,x,x,x,x
O=c1c(C=NCCN2CCNCC2)c(O)n(C2CCCCC2)c(=O)n1C1CCCCC1,n,n,11,n,n,n
CN(C)c1ccc(-[n+]2c(-c3ccccc3)cc(-c3ccccc3)cc2-c2ccccc2)cc1,-9,n,n,12,-15,n
CC(=O)N1Cc2cnnn2-c2ccccc2C1C#N (stereo not drawn),n,x,x,x,x,x
SMILES,KCNK3 inh,hERG protect,KCNQ1 pot,KCNQ1 inh,Kir21 block,KCNK9 inh
CCOP(=O)(C#CC(C)(C)C)C(O)(c1ccccc1)C(F)(F)F (stereo not drawn),n,n,n,n,-4.3,n
C#C[C@]1(O)CCC2C3C(=O)C=C4C(Cl)=CCC[C@]4(C)C3CC[C@@]21C (stereo partly drawn),n,x,x,x,x,x
O=P(Oc1ccccc1)(Oc1ccccc1)c1ccccc1,n,n,n,n,-5.9,n
C=CCn1c(O)c(C(CC)=Nc2cccc(C(=O)O)c2)c(=O)[nH]c1=O,n,n,n,n,n,n
CN(CC1COc2ccccc2O1)c1nc(-c2cccnc2)nc2ccccc12 (stereo not drawn),n,n,n,n,n,n
Cc1[nH]n(-c2ccccc2)c(=O)c1C(c1ccc([N+](=O)[O-])cc1)c1c(C)[nH]n(-c2ccccc2)c1=O,n,n,n,7,n,n
O=C1NC(=O)N(Cc2cccs2)C(=O)/C1=C/c1ccc(N2CCOCC2)cc1,n,n,n,n,n,n
